# Tests used:
# [1] = molecular target: T1, Alpha-1B adrenergic receptor (Homo sapiens, UniProt P35368); assay: Displacement of [3H]prazosin from human recombinant alpha1B adrenoceptor expressed in CHO cells after 30 mins by liquid scintillation counting; type: cell-based
# T1 sequence (P35368 whole entry): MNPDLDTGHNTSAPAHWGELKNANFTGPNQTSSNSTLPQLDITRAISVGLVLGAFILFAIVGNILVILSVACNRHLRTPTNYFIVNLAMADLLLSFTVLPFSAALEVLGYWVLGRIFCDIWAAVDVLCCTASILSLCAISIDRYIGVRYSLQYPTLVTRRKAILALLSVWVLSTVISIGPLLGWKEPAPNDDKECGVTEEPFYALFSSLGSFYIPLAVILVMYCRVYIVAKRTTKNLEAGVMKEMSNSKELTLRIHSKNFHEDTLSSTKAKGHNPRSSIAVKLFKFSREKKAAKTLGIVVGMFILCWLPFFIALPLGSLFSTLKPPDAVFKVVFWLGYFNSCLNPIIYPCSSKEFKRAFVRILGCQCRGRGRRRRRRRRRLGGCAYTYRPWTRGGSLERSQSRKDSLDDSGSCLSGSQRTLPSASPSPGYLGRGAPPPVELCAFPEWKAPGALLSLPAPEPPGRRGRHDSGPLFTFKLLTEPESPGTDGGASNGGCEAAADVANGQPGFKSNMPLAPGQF
# How it was run: (§1)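 CHO cells were stably transfected by electroporation with each human α1 subtype. Membranes (70 µg protein) were incubated in 50 mM Tris pH 7.4 with 0.1–0.4 nM [3H]prazosin and competitor (1 pM–1 µM) for 30 min at 25 °C. Nonspecific binding with 10 µM tamsulosin. Filtration and scintillation counting. pKi from 2–3 experiments in duplicate.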
# [2] = molecular target: T2, 5-hydroxytryptamine receptor 1A (Homo sapiens, UniProt P08908); assay: Displacement of [3H]8-OH-DPAT from human recombinant 5-HT1A receptor expressed in HeLa cells after 30 mins by liquid scintillation counting; type: cell-based
# T2 sequence (P08908 whole entry): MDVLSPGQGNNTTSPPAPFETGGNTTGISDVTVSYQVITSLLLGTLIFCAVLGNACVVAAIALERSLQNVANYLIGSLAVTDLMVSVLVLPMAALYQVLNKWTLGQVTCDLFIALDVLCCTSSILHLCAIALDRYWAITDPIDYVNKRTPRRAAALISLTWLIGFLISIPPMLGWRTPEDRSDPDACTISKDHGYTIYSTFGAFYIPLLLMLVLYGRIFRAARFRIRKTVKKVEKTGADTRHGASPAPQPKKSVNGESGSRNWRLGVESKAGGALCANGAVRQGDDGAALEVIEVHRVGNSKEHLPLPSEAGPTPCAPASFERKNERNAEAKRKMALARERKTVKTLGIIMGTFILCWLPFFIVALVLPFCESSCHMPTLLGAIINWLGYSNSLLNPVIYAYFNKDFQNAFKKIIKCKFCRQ
# How it was run: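 HeLa cells stably carrying genomic clone G-21 were grown in DMEM with 10% FCS, then lysed in Tris/EDTA pH 7.4. Membranes (80–90 µg protein) were incubated in 50 mM Tris, 2.5 mM MgCl2, 10 µM pargyline, pH 7.4, with 1 nM [3H]8-OH-DPAT and competitor (1 pM–1 µM) for 30 min at 30 °C, in triplicate. Nonspecific binding with 10 µM 5-HT. pKi from 2–3 experiments.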
# [3] = molecular target: T3, 5-hydroxytryptamine receptor 1A (Homo sapiens) (UniProt P08908); assay: Agonist activity at human recombinant 5-HT1A receptor expressed in HeLa cells after 30 mins by [35S]GTPgammaS binding assay; type: functional, cell-based
# T3 sequence (whole entry): T2 sequence (P08908 whole entry)
# How it was run: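 HeLa membranes expressing human 5-HT1A (50–70 µg protein) in 20 mM HEPES, 3 mM MgSO4, 120 mM NaCl pH 7.4 with 30 µM GDP; test drug 0.01 nM–10 µM, 20 min at 30 °C, then 200 pM [35S]GTPγS for 30 min at 30 °C. Nonspecific with 10 µM GTPγS; filtration and scintillation counting. Emax as % of maximal 8-OH-DPAT stimulation; pD2 = −log EC50.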
# [4] = molecular target: T3, 5-hydroxytryptamine receptor 1A (Homo sapiens); assay: Agonist activity at human recombinant 5-HT1A receptor expressed in HeLa cells after 30 mins by [35S]GTPgammaS binding assay relative to control; type: functional, cell-based
# How it was run: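 HeLa membranes (50–70 µg protein) in 20 mM HEPES, 3 mM MgSO4, 120 mM NaCl, pH 7.4, preincubated 20 min at 30 °C with 30 µM GDP and drug (0.01 nM–10 µM), then 200 pM [35S]GTPγS added for 30 min at 30 °C. Nonspecific binding with 10 µM GTPγS. Filtration and scintillation counting. Data expressed as % increase over basal, 8-OH-DPAT maximum = 100%. Emax and pD2 derived.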
# [5] = molecular target: T4, Alpha-1D adrenergic receptor (Homo sapiens, UniProt P25100); assay: Displacement of [3H]prazosin from human recombinant alpha1D adrenoceptor expressed in CHO cells after 30 mins by liquid scintillation counting; type: cell-based; how it was run: as §1
# T4 sequence (P25100 whole entry): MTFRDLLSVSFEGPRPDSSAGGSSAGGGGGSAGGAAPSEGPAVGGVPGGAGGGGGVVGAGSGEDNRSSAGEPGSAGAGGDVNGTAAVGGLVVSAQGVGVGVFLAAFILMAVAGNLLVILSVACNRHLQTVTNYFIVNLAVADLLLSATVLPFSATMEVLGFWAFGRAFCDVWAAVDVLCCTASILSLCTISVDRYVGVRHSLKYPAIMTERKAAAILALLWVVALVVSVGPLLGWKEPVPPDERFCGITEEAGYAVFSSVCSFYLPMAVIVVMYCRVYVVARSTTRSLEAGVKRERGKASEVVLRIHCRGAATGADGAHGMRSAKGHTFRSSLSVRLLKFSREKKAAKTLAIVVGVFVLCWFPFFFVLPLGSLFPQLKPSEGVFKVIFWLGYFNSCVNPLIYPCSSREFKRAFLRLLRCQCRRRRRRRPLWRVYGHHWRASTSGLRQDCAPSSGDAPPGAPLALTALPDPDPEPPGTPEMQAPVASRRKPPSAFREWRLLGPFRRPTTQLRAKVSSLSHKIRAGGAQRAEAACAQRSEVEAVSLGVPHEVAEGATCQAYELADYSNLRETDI
compound,measurement,setting,value
COc1ccccc1N1CCN(CC2COC3(CC[S+]([O-])CC3)O2)CC1 (stereo not given),Ki,[1],479 nM
same,Ki,[2],117 nM
same,pD2,[3],8.13
same,Emax,[4],139%
same,Ki,[5],42.7 nM
